Read-outs that look alike come from different tables or passages of the source.
Experiments:
[1] = system: P‐glycoprotein transporter; conditions: cited from earlier work
[2] = Population pharmacokinetic analysis of asunaprevir plasma concentrations; type: in vivo, human
Procedure, shortened: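 Japanese adults ≥20 y with chronic genotype 1 HCV (compensated cirrhosis allowed), from 2 clinical studies; oral 200 or 600 mg twice-daily tablet or 100 mg twice-daily soft-gel. Plasma by validated LC-MS/MS; below-LLOQ excluded. One-compartment, first-order absorption; log-normal IIV on CL/F, V/F; additive log-scale residual. Backward elimination (P < .001); bootstrap 95% CIs; 5th/95th covariate percentiles versus typical.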

[3] = cited from earlier work
[4] = healthy Japanese volunteers, within the dose range studied; cited from earlier work
[5] = system: cytochrome P450 (CYP) 3A4; conditions: cited from earlier work
CYP2D6 = conditions: asunaprevir; cited from earlier work
[6] = mild impairment (Child‐Pugh class A cirrhosis); cited from earlier work
[7] = system: organic anion transporting polypeptide(OATP); conditions: asunaprevir; cited from earlier work
[8] = tablet formulation used in phase 1/2 studies; cited from earlier work
[9] = cited from earlier work; remark: listed apart in the source
[10] = cited from earlier work; remark: listed apart in the source
[11] = Population pharmacokinetic analysis of daclatasvir plasma concentrations; type: in vivo, human
Procedure, shortened: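 Japanese adults ≥ 20 years with chronic HCV genotype 1 (compensated cirrhosis allowed) from 4 clinical studies; oral 10 or 60 mg once daily, with asunaprevir or pegIFN/RBV. Plasma levels by validated LC‑MS/MS; below‑LLOQ samples excluded. Nonlinear mixed‑effects model: log‑normal interindividual variability, log‑transform‑both‑sides residual error, backward covariate elimination (P < .001), bootstrap 95% CIs.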

[12] = final popPK model, Japanese HCV subjects

Which results are given for `C=C[C@@H]1C[C@]1(NC(=O)[C@@H]1C[C@@H](Oc2ncc(OC)c3ccc(Cl)cc23)CN1C(=O)[C@@H](NC(=O)OC(C)(C)C)C(C)(C)C)C(=O)NS(=O)(=O)C1CC1` [asunaprevir, Asunaprevir]?
Interaction with p‐glycoprotein ([1]; asunaprevir): weak inhibitor; Impact of OATP1B1 haplotypes (4 categories) on CL/F ([2]; covariate analysis, Japanese population): did not show statistical significance; CL/F at 5th percentile of time‐varying AST compared with the median baseline AST ([2]; final model, AST at last PK sampling point 16 U/L, higher): 1.57 fold; CL/F at 5th percentile of baseline AST relative to median baseline AST of 52 U/L ([2]; final model, baseline AST 22 U/L, higher): 1.67 fold; CL/F for cirrhotic subjects relative to subjects without cirrhosis ([2]; final model, printed as fold lower): 0.65 fold; Interindividual variability of CL/F ([2]; final popPK model): 41.5%; Interindividual variability of V/F ([2]; final popPK model): 93.4%; Ka (absorption rate constant), θ3 [2, 12]: 0.228 h^‐1; V/F (apparent volume of central compartment), θ2 ([2]; final popPK model, Japanese HCV subjects, phase 2 tablet reference): 75.1 L; Observed AUC ([3]; AI447017, phase 2 study, 200‐mg tablet formulation): 2950 ng·h/mL; Observed AUC ([3]; AI447026, phase 3 study, 100‐mg soft‐gel capsule): 2155 ng·h/mL; Dose‐exposure relationship [4]: generally increased dose‐proportionally; Interaction with CYP3A4 ([5]; asunaprevir): weak inducer and sensitive substrate; Interaction with CYP2D6 (CYP2D6): moderate inhibitor; Steady‐state exposures [6]: not changed; Interaction with OATP‐mediated uptake transport [7]: weak inhibitor and sensitive substrate; Food effect [8]: Significant food effects

Which results are given for `COC(=O)N[C@H](C(=O)N1CCC[C@H]1c1nc(-c2ccc(-c3ccc(-c4c[nH]c([C@@H]5CCCN5C(=O)[C@@H](NC(=O)OC)C(C)C)n4)cc3)cc2)c[nH]1)C(C)C` [daclatasvir, Daclatasvir]?
Association between exposure and degree of hepatic impairment or biochemical/serological markers of liver dysfunction [9]: no obvious association; Interaction with P‐glycoprotein transporter ([1]; daclatasvir): substrate and inhibitor; Excreted via feces in an unchanged form [10]: ~88%; Renal elimination [10]: ~7 % of dose; Dose‐exposure relationship [4]: generally linear; Effects on levels of the sensitive CYP3A probe midazolam in plasma ([5]; daclatasvir): minimal effects; Interaction with CYP3A4 ([5]; daclatasvir): substrate and weak inducer; Interindividual variability of CL/F ([11]; base popPK model): 39.7%; Interindividual variability of V/F ([11]; base popPK model): 40.7%; Effect of cirrhosis status and ALT/AST levels on CL/F ([11]; covariate analysis): not identified as significant covariates; CL/F reduction, women relative to men ([11]; final model): approximately 10%; V/F lower than at median (reference) body weight of 56 kg ([11]; final model, 5th percentile of baseline body weight, 42.8 kg): ~15%; V/F higher than at median (reference) body weight of 56 kg ([11]; final model, 95th percentile of baseline body weight, 78 kg): ~22%; Interindividual variability of CL/F ([11]; final popPK model): 39.4%; Interindividual variability of Ka ([11]; final popPK model): 86.9%; Interindividual variability of V/F ([11]; final popPK model): 38.1%; Random effect CL/F: V/F, ω1,2, covariance (correlation) ([11]; final popPK model): 0.141 (0.941); Ka (absorption rate constant), θ3 [11, 12]: 0.865 h^‐1; V/F (apparent volume of central compartment), θ2 ([11]; final popPK model, Japanese HCV subjects, reference BBWT 56 kg): 64.2 L; V/F ∼BBWT (baseline body weight) covariate coefficient, θ14 ([11]; final popPK model, reference 56 kg): 0.605; CL/F ∼BCRCL (baseline creatinine clearance) covariate coefficient, θ10 ([11]; final popPK model, reference 86.48 mL/min): 0.235

Reference: publication PMC6174986 (Journal of Clinical Pharmacology, 2018)
